# Measurements: ChEMBL document CHEMBL2440043, “Synthesis and structure-activity relationship of 2-phenyliminochromene derivatives as inhibitors for aldo-keto reductase (AKR) 1B10” (Bioorg Med Chem, 2013)
# pIC50, pKi: −log10 of the molar value.
# Tests used:
# [1] = target: T1, Aldo-keto reductase family 1 member B1 (Homo sapiens, UniProt P15121); experiment: Inhibition of human recombinant N-terminal His6-tagged AKR1B1 expressed in Escherichia coli by fluorescence assay in presence of NADPH
# [2] = target: T2, Aldo-keto reductase family 1 member B10 (Homo sapiens, UniProt O60218); experiment: Inhibition of human recombinant N-terminal His6-tagged AKR1B10 expressed in Escherichia coli by fluorescence assay in presence of NADPH
# Target sequence in this assay (O60218 whole entry): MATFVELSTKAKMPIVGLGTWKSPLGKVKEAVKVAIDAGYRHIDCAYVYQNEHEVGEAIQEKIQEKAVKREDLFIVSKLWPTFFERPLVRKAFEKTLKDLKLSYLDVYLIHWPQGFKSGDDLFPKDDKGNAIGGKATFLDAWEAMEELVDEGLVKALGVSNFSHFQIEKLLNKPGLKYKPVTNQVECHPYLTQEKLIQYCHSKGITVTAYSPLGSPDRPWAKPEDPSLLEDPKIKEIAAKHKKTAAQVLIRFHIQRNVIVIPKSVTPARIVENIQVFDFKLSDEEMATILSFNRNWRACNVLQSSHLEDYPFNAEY
# [3] = target: T1, Aldo-keto reductase family 1 member B1; experiment: Inhibition of human recombinant N-terminal His6-tagged AKR1B1 expressed in Escherichia coli at 10000 nM by fluorescence assay in presence of NADPH
# [4] = target: T2, Aldo-keto reductase family 1 member B10; experiment: Inhibition of human recombinant N-terminal His6-tagged AKR1B10 expressed in Escherichia coli at 10000 nM by fluorescence assay in presence of NADPH
# Target sequence in this assay (O60218 whole entry, looked up): as the sequence (O60218 whole entry) above
# [5] = target: Aldo-keto reductase family 1 member B10 (Homo sapiens, UniProt O60218, Q303S); experiment: Competitive inhibition of human recombinant AKR1B10 Q303S mutant expressed in Escherichia coli using geraniol as substrate by double-reciprocal plot analysis in presence of NADP+
# Chain of Aldo-keto reductase family 1 member B10 (Homo sapiens, UniProt O60218, Q303S) (O60218 whole entry Q303S): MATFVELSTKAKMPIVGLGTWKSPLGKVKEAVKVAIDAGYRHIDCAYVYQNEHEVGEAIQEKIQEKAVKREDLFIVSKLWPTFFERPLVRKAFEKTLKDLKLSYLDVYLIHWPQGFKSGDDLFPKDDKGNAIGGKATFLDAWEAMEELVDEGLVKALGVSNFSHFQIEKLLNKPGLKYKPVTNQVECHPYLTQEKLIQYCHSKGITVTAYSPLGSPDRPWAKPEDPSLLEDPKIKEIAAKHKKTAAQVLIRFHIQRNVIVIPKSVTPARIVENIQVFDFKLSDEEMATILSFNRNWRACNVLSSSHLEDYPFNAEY
# How it was run: (§1)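 Purified enzyme from E. coli, assayed by NADP⁺-linked geraniol oxidation at 25 °C. NADPH formation was read by fluorescence (ex 340 nm, em 455 nm). NADP⁺ was saturating at 0.25 mM, with five geraniol concentrations (25–200 μM) and three inhibitor concentrations. Ki came from replots of the slopes and intercepts of double-reciprocal plots; mean of at least three determinations.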
# [6] = target: Aldo-keto reductase family 1 member B10 (Homo sapiens, UniProt O60218, W220Y); experiment: Competitive inhibition of human recombinant AKR1B10 W220Y mutant expressed in Escherichia coli using geraniol as substrate by double-reciprocal plot analysis in presence of NADP+
# Chain of Aldo-keto reductase family 1 member B10 (Homo sapiens, UniProt O60218, W220Y) (O60218 whole entry W220Y): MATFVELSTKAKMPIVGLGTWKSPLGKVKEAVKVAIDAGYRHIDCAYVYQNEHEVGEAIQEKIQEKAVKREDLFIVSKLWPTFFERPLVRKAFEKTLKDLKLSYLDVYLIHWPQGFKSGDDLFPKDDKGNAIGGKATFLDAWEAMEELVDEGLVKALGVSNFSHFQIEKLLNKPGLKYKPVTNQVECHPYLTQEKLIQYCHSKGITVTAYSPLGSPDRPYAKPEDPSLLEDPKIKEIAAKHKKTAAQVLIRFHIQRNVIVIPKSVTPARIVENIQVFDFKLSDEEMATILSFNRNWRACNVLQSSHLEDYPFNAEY
# How it was run: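 Trp220Tyr mutant purified from E. coli; geraniol oxidation with saturating NADP⁺ (0.25 mM) at 25 °C, followed by NADPH fluorescence (ex 340 nm, em 455 nm). Five geraniol levels (50–800 μM) were tested at three inhibitor concentrations. Ki came from slope and intercept replots of double-reciprocal plots; mean of at least three determinations.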
# [7] = target: T2, Aldo-keto reductase family 1 member B10; experiment: Competitive inhibition of wild-type human recombinant N-terminal His6-tagged AKR1B10 expressed in Escherichia coli using geraniol as substrate by double-reciprocal plot analysis in presence of NADP+; how it was run: as §1
# Target sequence in this assay (O60218 whole entry): as the sequence (O60218 whole entry) above
Structure (SMILES),pIC50 [1],pIC50 [2],other results
O=C(Nc1ccccn1)c1cc2ccc(O)cc2o/c1=N\c1ccc(I)cc1,7.92,7.89,–
COc1ccc(/N=c2\oc3cc(O)ccc3cc2C(=O)NC(C)C)cc1,8.17,8.01,–
COc1ccc(/N=c2\oc3cc(O)ccc3cc2C(=O)NC2CCCCC2)cc1,7.57,7.96,–
Cc1ccc(/N=c2\oc3cc(O)ccc3cc2C(=O)Nc2ccccn2)cc1,7.59,8.07,–
COc1ccc(/N=c2\oc3cc(O)ccc3cc2C(=O)NCC(C)C)cc1,7.55,7.80,–
COc1ccc(/N=c2\oc3c(O)cccc3cc2C(=O)Nc2ccccn2)cc1,< 5.00,< 5.00,inhibition [3]: < 30%; inhibition [4]: < 30%
O=C(O)c1ccc(/N=c2\oc3cc(O)ccc3cc2C(=O)Nc2ccccn2)cc1,7.72,8.12,–
COc1ccc(/N=c2\oc3cc(O)ccc3cc2C(=O)NCCO)cc1,7.70,7.96,–
O=C(O)Cc1ccc(/N=c2\oc3cc(O)ccc3cc2C(=O)Nc2ccccn2)cc1,7.70,7.89,–
COc1ccc(/N=c2\oc3cc(O)ccc3cc2C(=O)NCc2ccccc2)cc1,7.62,8.33,pKi [5]: 8.42; pKi [6]: 7.29; pKi [7]: 8.89
COc1ccc(/N=c2\oc3cccc(O)c3cc2C(=O)Nc2ccccn2)cc1,< 5.00,–,inhibition [3]: < 30%
CCCCNC(=O)c1cc2ccc(O)cc2o/c1=N\c1ccc(OC)cc1,7.55,7.74,–
O=C(Nc1ccccn1)c1cc2ccc(O)cc2o/c1=N\c1ccccc1,7.47,7.92,–
O=C(Nc1ccccn1)c1cc2ccc(O)cc2o/c1=N\c1ccc(Br)cc1,7.60,7.85,–
COc1ccc(/N=c2\oc3cc(O)ccc3cc2C(=O)NCCCO)cc1,7.54,8.06,–
COc1ccc(/N=c2\oc3ccccc3cc2C(=O)Nc2ccccn2)cc1,–,–,inhibition [3]: < 30%
COc1ccc(/N=c2\oc3ccc(O)cc3cc2C(=O)Nc2ccccn2)cc1,< 5.00,< 5.00,inhibition [3]: < 30%; inhibition [4]: < 30%
O=C(Nc1ccccn1)c1cc2ccc(O)cc2o/c1=N\c1ccc(O)cc1,7.62,8.17,–
